The results in this text go back to ChEMBL document CHEMBL1129516, “Design, synthesis, and biological activities of cyclic lactam peptide analogues of dynorphine A(1-11)-NH2” (J Med Chem, 1996).

The species named for one test is Cavia porcellus. As to the kind of experiment: Ability to inhibit the electrically evoked contraction of the guinea pig ileum. The format is functional, organism-based. A digest of the protocol:
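Longitudinal muscle-myenteric plexus strips from male Hartley guinea pigs (250-500 g) in 37 °C oxygenated Krebs, 1 g tension, transmural stimulation 0.1 Hz, 0.4-ms supramaximal pulses. At least four tissues; IC50 by Hill equation fit.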

Another test concerns the target Mu-type opioid receptor (Cavia porcellus, UniProt P97266). As to the kind of experiment: Inhibition of [3H]DAMGO binding to Opioid receptor mu 1 of guinea pig brain membrane homogenates.
For test [1], the target named is Kappa-type opioid receptor (Cavia porcellus, UniProt P41144). As to the kind of experiment: Inhibition of [3H]U-69593 binding to Opioid receptor kappa 1 of plasma membrane homogenates of guinea pig brain. The format is cell-free.
Chain of Kappa-type opioid receptor (P41144 whole entry): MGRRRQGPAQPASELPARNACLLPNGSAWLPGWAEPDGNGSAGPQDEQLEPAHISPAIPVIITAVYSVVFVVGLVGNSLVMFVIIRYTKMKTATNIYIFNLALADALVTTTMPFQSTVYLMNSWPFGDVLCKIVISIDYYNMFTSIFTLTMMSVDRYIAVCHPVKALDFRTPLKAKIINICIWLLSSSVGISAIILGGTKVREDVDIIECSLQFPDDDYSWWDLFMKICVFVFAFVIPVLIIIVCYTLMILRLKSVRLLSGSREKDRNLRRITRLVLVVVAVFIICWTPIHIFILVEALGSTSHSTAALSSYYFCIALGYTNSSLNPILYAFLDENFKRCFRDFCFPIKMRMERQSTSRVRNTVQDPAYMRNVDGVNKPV
Test [2] deals with Kappa opioid receptor (Cavia porcellus). Kind of test: Central (GPB) and Peripheral (GPI) Nervous Systems Selectivity at kappa Opioid Receptor.
Test [3] in a line: Relative binding to mu and kappa opioid receptors (ratio of IC50).
Test [4] is described as follows: Relative binding to delta and kappa opioid receptors (ratio of IC50).

Chain of Mu-type opioid receptor (P97266 whole entry): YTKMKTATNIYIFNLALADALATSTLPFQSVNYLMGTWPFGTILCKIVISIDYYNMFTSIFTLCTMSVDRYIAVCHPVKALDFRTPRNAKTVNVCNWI

Consider `CC[C@H](C)[C@H](NC(=O)[C@H](CCCCN)NC(=O)[C@H](CCCN=C(N)N)NC(=O)[C@H](CC(C)C)NC(=O)[C@H](Cc1ccccc1)NC(=O)[C@@H](CC(=O)O)NC(=O)CNC(=O)[C@@H](N)Cc1ccc(O)cc1)C(=O)N[C@@H](CCCN=C(N)N)C(=O)N1CCC[C@H]1C(=O)N[C@@H](CCCCN)C(N)=O`, for which the 50% inhibitory concentration (IC50) in the test filed under Cavia porcellus was 4900 nM.
Turning to `CC[C@H](C)[C@H](NC(=O)[C@H](CCCNC(=N)N)NC(=O)[C@@H]1CCCCNC(=O)C[C@@H](NC(=O)[C@@H](N)Cc2ccc(O)cc2)C(=O)NCC(=O)N[C@@H](Cc2ccccc2)C(=O)N[C@@H](CC(C)C)C(=O)N1)C(=O)N[C@@H](CCCNC(=N)N)C(=O)N1CCC[C@H]1C(=O)N[C@@H](CCCCN)C(N)=O`, the values for the IC50 (on Mu-type opioid receptor; in test [1]) were 2980 nM and 100 nM, respectively.
In the same order, the values of `CC[C@H](C)[C@H](NC(=O)[C@H](CCCNC(=N)N)NC(=O)[C@H](CCCNC(=N)N)NC(=O)[C@H](CCCCN)NC(=O)[C@H](Cc1ccccc1)NC(=O)CNC(=O)CNC(=O)[C@@H](N)Cc1ccc(O)cc1)C(=O)N[C@H](CC(=O)O)C(=O)N1CCC[C@H]1C(=O)N[C@@H](CCCCN)C(N)=O` are 555 nM and 17.5 nM.
Turning to `CC[C@H](C)[C@H](NC(=O)[C@H]1CCCCNC(=O)C[C@H](NC(=O)CNC(=O)[C@@H](N)Cc2ccc(O)cc2)C(=O)N[C@H](Cc2ccccc2)C(=O)N[C@@H](CC(C)C)C(=O)N[C@H](CCCN=C(N)N)C(=O)N1)C(=O)N[C@@H](CCCN=C(N)N)C(=O)N1CCC[C@@H]1C(=O)N[C@H](CCCCN)C(N)=O`, the IC50 at Mu-type opioid receptor is 310 nM; in the test listed under Cavia porcellus, 600 nM; in test [1], 4.9 nM.
As for `CC[C@H](C)[C@H](NC(=O)[C@H](CCCCN)NC(=O)[C@H](CCCNC(=N)N)NC(=O)[C@H](CC(C)C)NC(=O)[C@H](Cc1ccccc1)NC(=O)[C@H](CC(=O)O)NC(=O)CNC(=O)[C@@H](N)Cc1ccc(O)cc1)C(=O)N[C@@H](CCCNC(=N)N)C(=O)N1CCC[C@H]1C(=O)N[C@@H](CCCCN)C(N)=O`, the IC50 at Mu-type opioid receptor amounted to 1320 nM; in test [1] it was 190 nM.
In the test listed under Cavia porcellus, `CC[C@H](C)[C@H](NC(=O)[C@H](CCCN=C(N)N)NC(=O)[C@@H]1CCCCNC(=O)C[C@H](NC(=O)[C@@H](N)Cc2ccc(O)cc2)C(=O)NCC(=O)N[C@@H](Cc2ccccc2)C(=O)N[C@@H](CC(C)C)C(=O)N1)C(=O)N[C@@H](CCCN=C(N)N)C(=O)N1CCC[C@H]1C(=O)N[C@@H](CCCCN)C(N)=O` came in with an IC50 of 610 nM.
In the case of `CC[C@H](C)[C@H](NC(=O)[C@H](CCCCN)NC(=O)[C@H](CCCNC(=N)N)NC(=O)[C@H](CC(C)C)NC(=O)[C@H](Cc1ccccc1)NC(=O)[C@@H](CC(=O)O)NC(=O)CNC(=O)[C@@H](N)Cc1ccc(O)cc1)C(=O)N[C@@H](CCCNC(=N)N)C(=O)N1CCC[C@H]1C(=O)N[C@@H](CCCCN)C(N)=O`, the half-maximal inhibitory concentration (IC50) at Mu-type opioid receptor was found to be 660 nM; in test [1], 47 nM.
The compound `CC[C@H](C)[C@H](NC(=O)[C@H](CCCCN)NC(=O)[C@H](CCCN=C(N)N)NC(=O)[C@H](CC(C)C)NC(=O)[C@H](Cc1ccccc1)NC(=O)[C@H](CC(=O)O)NC(=O)CNC(=O)[C@@H](N)Cc1ccc(O)cc1)C(=O)N[C@@H](CCCN=C(N)N)C(=O)N1CCC[C@H]1C(=O)N[C@@H](CCCCN)C(N)=O` gave an IC50 in the test listed under Cavia porcellus of 13300 nM.
As for `CC[C@@H](C)[C@H]1NC(=O)[C@H](CCCN=C(N)N)NC(=O)[C@@H](CCCN=C(N)N)NC(=O)[C@H](NC(=O)[C@@H](Cc2ccccc2)NC(=O)CNC(=O)CNC(=O)[C@H](N)Cc2ccc(O)cc2)CCCCNC(=O)C[C@H](C(=O)N2CCC[C@H]2C(=O)N[C@H](CCCCN)C(N)=O)NC1=O`, the IC50 at Mu-type opioid receptor worked out at 120 nM; in the test listed under Cavia porcellus, 9300 nM; in test [1], 100 nM.
In the case of `CC[C@H](C)[C@H](NC(=O)[C@H](CCCN=C(N)N)NC(=O)[C@H](CCCN=C(N)N)NC(=O)[C@H](CCCCN)NC(=O)[C@H](Cc1ccccc1)NC(=O)CNC(=O)CNC(=O)[C@@H](N)Cc1ccc(O)cc1)C(=O)N[C@@H](CC(=O)O)C(=O)N1CCC[C@H]1C(=O)N[C@@H](CCCCN)C(N)=O`, the IC50 at Mu-type opioid receptor worked out at 400 nM; in test [1], 35 nM.
Consider `CC[C@H](C)[C@H](NC(=O)[C@H](CCCCN)NC(=O)[C@H](CCCN=C(N)N)NC(=O)[C@H](CC(C)C)NC(=O)[C@H](Cc1ccccc1)NC(=O)[C@@H](CC(=O)O)NC(=O)CNC(=O)[C@@H](N)Cc1ccc(O)cc1)C(=O)N[C@@H](CCCN=C(N)N)C(=O)N1CCC[C@@H]1C(=O)N[C@H](CCCCN)C(N)=O`, for which the Ratio in test [2] was 110 Ratio. Further, the results for the Selectivity in test [3] and in test [4] were 14 Ratio and 19 Ratio, respectively.
For the compound `CC[C@H](C)[C@H](NC(=O)[C@H](CCCNC(=N)N)NC(=O)[C@@H]1CCCCNC(=O)C[C@H](NC(=O)[C@@H](N)Cc2ccc(O)cc2)C(=O)NCC(=O)N[C@@H](Cc2ccccc2)C(=O)N[C@@H](CC(C)C)C(=O)N1)C(=O)N[C@@H](CCCNC(=N)N)C(=O)N1CCC[C@H]1C(=O)N[C@@H](CCCCN)C(N)=O`, the IC50 on Mu-type opioid receptor was found to be 3.4 nM; in test [1], 110 nM.
For the compound `CC[C@H](C)[C@H](NC(=O)[C@H](CCCN=C(N)N)NC(=O)[C@@H]1CCCCNC(=O)C[C@@H](NC(=O)[C@@H](N)Cc2ccc(O)cc2)C(=O)NCC(=O)N[C@@H](Cc2ccccc2)C(=O)N[C@@H](CC(C)C)C(=O)N1)C(=O)N[C@@H](CCCN=C(N)N)C(=O)N1CCC[C@H]1C(=O)N[C@@H](CCCCN)C(N)=O`, the midpoint of inhibition in the test filed under Cavia porcellus, the IC50, lay at 16000 nM.
Turning to `CC[C@H](C)[C@H](NC(=O)[C@H](CCCN=C(N)N)NC(=O)[C@@H]1CCCCNC(=O)C[C@@H](NC(=O)[C@@H](N)Cc2ccc(O)cc2)C(=O)NCC(=O)N[C@H](Cc2ccccc2)C(=O)N[C@@H](CC(C)C)C(=O)N1)C(=O)N[C@@H](CCCN=C(N)N)C(=O)N1CCC[C@@H]1C(=O)N[C@H](CCCCN)C(N)=O`, in test [2], the Ratio was determined as 160 Ratio. Moreover, the Selectivity in test [3] came out at 29.8 Ratio; in test [4], 9.1 Ratio.
Turning to `CC[C@H](C)[C@H](NC(=O)[C@H](CCCNC(=N)N)NC(=O)[C@H](CCCCN)NC(=O)[C@H](CC(C)C)NC(=O)[C@H](Cc1ccccc1)NC(=O)CNC(=O)[C@H](CC(=O)O)NC(=O)[C@@H](N)Cc1ccc(O)cc1)C(=O)N[C@@H](CCCNC(=N)N)C(=O)N1CCC[C@H]1C(=O)N[C@@H](CCCCN)C(N)=O`, the IC50 is 0.08 nM at Mu-type opioid receptor and 1.5 nM in test [1].
With `CC[C@H](C)[C@H](NC(=O)[C@H](CCCN=C(N)N)NC(=O)[C@@H]1CCCCNC(=O)C[C@H](NC(=O)[C@@H](N)Cc2ccc(O)cc2)C(=O)NCC(=O)N[C@H](Cc2ccccc2)C(=O)N[C@@H](CC(C)C)C(=O)N1)C(=O)N[C@@H](CCCN=C(N)N)C(=O)N1CCC[C@@H]1C(=O)N[C@H](CCCCN)C(N)=O`, in test [2], the Ratio turned out to be 5.6 Ratio. For the same compound, the Selectivity is 0.03 Ratio in test [3] and 0.11 Ratio in test [4].
In the same order, the values of `CC[C@H](C)[C@H](NC(=O)[C@H](CCCCN)NC(=O)[C@H](CCCN=C(N)N)NC(=O)[C@H](CC(C)C)NC(=O)[C@H](Cc1ccccc1)NC(=O)[C@H](CC(=O)O)NC(=O)CNC(=O)[C@@H](N)Cc1ccc(O)cc1)C(=O)N[C@@H](CCCN=C(N)N)C(=O)N1CCC[C@@H]1C(=O)N[C@H](CCCCN)C(N)=O` are 72 Ratio, 7 Ratio and 9.5 Ratio.
In the test listed under Cavia porcellus, `CC[C@H](C)[C@H](NC(=O)[C@H](CCCN=C(N)N)NC(=O)[C@H](CCCCN)NC(=O)[C@H](CC(C)C)NC(=O)[C@H](Cc1ccccc1)NC(=O)CNC(=O)[C@H](CC(=O)O)NC(=O)[C@@H](N)Cc1ccc(O)cc1)C(=O)N[C@@H](CCCN=C(N)N)C(=O)N1CCC[C@H]1C(=O)N[C@@H](CCCCN)C(N)=O` registered an IC50 of 14.2 nM.
On to `CC[C@H](C)[C@H](NC(=O)[C@H]1CCCCNC(=O)C[C@@H](NC(=O)CNC(=O)[C@@H](N)Cc2ccc(O)cc2)C(=O)N[C@H](Cc2ccccc2)C(=O)N[C@@H](CC(C)C)C(=O)N[C@H](CCCN=C(N)N)C(=O)N1)C(=O)N[C@@H](CCCN=C(N)N)C(=O)N1CCC[C@@H]1C(=O)N[C@H](CCCCN)C(N)=O`, for which the IC50 on Mu-type opioid receptor is 740 nM; in the test listed under Cavia porcellus, 1500 nM; in test [1] it was 25 nM.
Turning to `CC[C@H](C)[C@H](NC(=O)[C@H](CCCN=C(N)N)NC(=O)[C@H](CCCN=C(N)N)NC(=O)[C@H](CCCCN)NC(=O)[C@H](Cc1ccccc1)NC(=O)CNC(=O)CNC(=O)[C@@H](N)Cc1ccc(O)cc1)C(=O)N[C@H](CC(=O)O)C(=O)N1CCC[C@H]1C(=O)N[C@@H](CCCCN)C(N)=O`, 4160 nM corresponded to half-maximal inhibition in the test listed under Cavia porcellus (IC50).
As to `CC[C@@H](C)[C@H]1NC(=O)[C@H](CCCNC(=N)N)NC(=O)[C@@H](CCCNC(=N)N)NC(=O)[C@H](NC(=O)[C@@H](Cc2ccccc2)NC(=O)CNC(=O)CNC(=O)[C@H](N)Cc2ccc(O)cc2)CCCCNC(=O)C[C@@H](C(=O)N2CCC[C@H]2C(=O)N[C@H](CCCCN)C(N)=O)NC1=O`, the IC50 on Mu-type opioid receptor amounted to 12 nM; in the test listed under Cavia porcellus, 2500 nM; in test [1], 6.6 nM.
